# Source: PubChem (several laboratories)
# In the library only some 1.9% were active in any assay of this set; here they are far more common.
# NR2E3 ag-1 – NR2E3 agonists in two-hybrid cells, primary screen, cell-based, luminescence, CHO-S, Gal4-NCOR/VP16-NR2E3 | Photoreceptor-specific nuclear receptor (Homo sapiens), Q9Y5X4 | AID 602229, 2012 | luciferase | 0.35% of 360,000 active | inhibition of corepressor binding, % at 3.98 µM;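 active = inhibition above the mean of all tested compounds plus 3 SD, cut at about 70% in these data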;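 note: 0% = DMSO with NR2E3 transfected cells and 100% = cells lacking NR2E3 construct; higher means lower luciferase signal from less NR2E3 corepressor binding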
# Target sequence (Q9Y5X4 whole entry, looked up, the tested form may be a part): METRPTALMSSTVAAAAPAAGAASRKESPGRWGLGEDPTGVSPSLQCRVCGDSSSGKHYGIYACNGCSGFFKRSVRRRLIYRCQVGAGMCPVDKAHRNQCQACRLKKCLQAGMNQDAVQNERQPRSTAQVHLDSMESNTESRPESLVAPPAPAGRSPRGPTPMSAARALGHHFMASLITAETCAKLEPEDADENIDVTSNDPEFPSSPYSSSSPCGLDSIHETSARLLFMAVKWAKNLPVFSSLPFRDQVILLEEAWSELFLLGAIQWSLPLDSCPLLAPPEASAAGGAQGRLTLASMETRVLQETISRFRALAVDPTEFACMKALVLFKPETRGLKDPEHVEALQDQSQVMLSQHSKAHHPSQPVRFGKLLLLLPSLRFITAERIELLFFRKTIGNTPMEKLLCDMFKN
# NR2E3 ag-2 – inhibitors of NR2E3-RetCOR corepressor binding, primary screen, NR2E3 agonist project, biochemical, TR-FRET, GST-NR2E3, biotin-RetCOR | inhibition of corepressor binding, % at 4.78 µM | 1536-well | 0.12% of 320,000 active | Photoreceptor-specific nuclear receptor (Homo sapiens), Q9Y5X4 | AID 2300, 2010;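 active = percent inhibition above the cutoff of mean plus 3 SD of all tested compounds, set per screening campaign, cut at about 20% in these data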;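 note: 0% = DMSO wells and 100% = biotin wells as full block of FRET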
#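 Material: NR2E3–RetCOR corepressor complex / Incubation: Compound–protein incubation for 5 h at 4 °C / Dosing: compound at 4.8 µM, single dose / Detection: time-resolved FRET / Benchmarks: high control biotin, low control 0.6% DMSO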
# MT1-MMP act inh – blockers of MT1-MMP proenzyme processing, primary screen, HT1080 RFP-PRO-GFP cells, GFP/RFP fluorescence. GFP/RFP ratio fluorescence, overnight; percent of plate control window, DMSO zero. GFP/RFP ratio change, % at 20 µM. 0.061% of 360,000 active. Matrix metalloproteinase-14 (Homo sapiens), P50281;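 active = GFP/RFP ratio change of at least 30% with cell ATP level not reduced by more than half and red fluorescence within 50% of control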
#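 Assay system: HT1080 cells carrying an RFP-PRO-GFP reporter | Dosing: Single dose of 20 µM compound, 1% DMSO final | Incubation: Cells overnight before dosing, compound overnight, 37 °C, 5% CO2 | Evaluation: GFP/RFP fluorescence ratio | Control set: DMSO and RFP-L50D-GFP cell wells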
# Rev-erbA mod – modulators of Rev-erb alpha DNA binding, primary screen, biochemical, FITC-DNA, fluorescence polarization, uHTS; Nuclear receptor subfamily 1 group D member 1 (Homo sapiens), P20393; Rev-erbα–FITC-DNA binding, 90 min; activity, % at 10 µM; 0.79% of 370,000 active;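 active = activity above about 14%, limit read from the data; passing the limit was not always enough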;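 note: 0% = DMSO wells with 35 nM protein and 100% = DMSO wells with 750 nM protein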
# SKN-1 inh – suppressors of acrylamide-induced Pgst-4::GFP reporter in worms, primary screen, SKN-1 inhibitor project, whole organism, uHTS, GFP/RFP fluorescence ratio, strain VP596; inhibition, % at 21.8 µM; C. elegans VP596 Pgst-4::GFP/RFP ratio, 24 h; 0.49% of 360,000 active;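 active = interference check ratio from 0.5 to 1.5 plus GFP to RFP signal ratio inhibition reaching or exceeding a fixed threshold, cut at about 30% in these data, passing the limit was not always enough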
# PG9 Ab binder – binders of HIV-1 gp120 antibody PG9, primary screen, biochemical, TR-FRET; AID 624416, 2012; HIV-1 gp120 / PG9 antibody interaction; inhibition, % at 6.7 µM; 0.43% of 360,000 active; TR-FRET gp120-PG9 antibody binding; in the data active = inhibition above about 8.5%
# NR2E3 agonist cf – NR2E3 agonists, confirmation, biochemical, TR-FRET. shares compounds with NR2E3 ag-2. cell-free NR2E3 corepressor release, 5 h. activation (reported as inhibition), % at 3.98 µM. 39% of 360 active. AID 2379, 2010; in the data active = activation above about 20%
# PPARg-NCOR2 ag – agonists of PPARg-NCOR2 corepressor interaction, counter-screen for NR2E3 agonist project, biochemical, TR-FRET; inhibition, % at 3.98 µM; shares compounds with NR2E3 ag-2; 45% of 360 active; TR-FRET PPARg-NCOR2 coregulator interaction; AID 504787, 2011; in the data active = inhibition above about 20%;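 note: 0% = DMSO vehicle and 100% = wells without protein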
# PG9 binder conf – binders of anti-gp120 antibody PG9, confirmation, biochemical, TR-FRET | shares compounds with PG9 Ab binder | TR-FRET PG9 antibody binding | inhibition, % at 6.7 µM | 90% of 1,500 active | AID 651571, 2012; in the data active = inhibition above about 9%
# PGV04 counter – binders of control antibody PGV04, counter-screen for PG9 antibody binder project, biochemical, TR-FRET, distinct HIV envelope site; shares compounds with PG9 Ab binder; TR-FRET PGV04 antibody-gp120 binding; inhibition, % at 6.7 µM; 95% of 1,500 active; in the data active = inhibition above about 9.5%
# PG9 binder DR – small-molecule binders of antibody PG9, dose response, biochemical, TR-FRET, HIV-1 gp120 antibody; shares compounds with PG9 Ab binder; 95 tested, under 10 active; IC50, µM; TR-FRET PG9 antibody-gp120 binding inhibition; in the data active = IC50 below about 10 µM
# PGV04 binding DR – binders of control antibody PGV04, dose response, counter-screen for PG9 antibody binder project, biochemical, TR-FRET, distinct HIV envelope site; shares compounds with PG9 Ab binder; TR-FRET binding to control antibody PGV04; IC50, µM; 20% of 95 active; AID 651937, 2012
# PG126 DR counter – binders of control antibody PG126, dose response, counter-screen for PG9 antibody binder project, biochemical, TR-FRET, distinct HIV envelope site; shares compounds with PG9 Ab binder; TR-FRET binding to antibody PG126, counterscreen; IC50, µM; 20% of 95 active
# NR1D1 mod conf – modulators of Rev-erb alpha DNA binding, confirmation, biochemical, FITC-DNA, fluorescence polarization, single point | 61% of 3,000 active | AID 1259319, 2017 | activation, % at 25 µM | shares compounds with Rev-erbA mod | 90 min;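 active = activation at or above a set limit, or at least 3 SD above the negative control mean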;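 note: 0% = 35 nM protein with DMSO and 100% = 750 nM protein high control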
# RORg counter – modulation of RORgamma DNA binding, dose response, counter-screen for Rev-erb alpha modulator project, biochemical, fluorescence polarization, FITC-DNA. IC50, µM. purified RORgamma protein-FITC-DNA binding. shares compounds with Rev-erbA mod. 8% of 910 active. AID 1259320, 2017;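 active = Compounds whose fitted half-maximal concentration for disrupting protein-DNA binding is below 10 micromolar; the record names Rev-erb in its text, so the target is in doubt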
# An asterisk follows results filed as active; i = inactive; nt = not tested or not shown. Cut-off read from the data, not from the text of the source, unless noted: active = IC50 below about 9 µM; inactive = the rest.
SMILES,NR2E3 ag-1,NR2E3 ag-2,MT1-MMP act inh,Rev-erbA mod,SKN-1 inh,PG9 Ab binder,NR2E3 agonist cf,PPARg-NCOR2 ag,PG9 binder conf,PGV04 counter,NR1D1 mod conf,others
COc1ccc(C(=O)Nc2nnc(Cc3ccccc3)s2)c(OC)c1,-36.6,47.4*,3.4,70.8*,-0.7,68.2*,-8.8,11.7,38.7*,31.9*,52.8*,PG9 binder DR=i;PGV04 binding DR=i;PG126 DR counter=i;RORg counter=>40
COc1ccc2cc(C#N)c(SCC(=O)N3CCCC3)nc2c1,-3.1,2.7,-0.8,-1.9,20.7,-3.2,nt,nt,nt,nt,nt,
COc1cccc(OCc2nc3ncc(Br)cc3[nH]2)c1,-108.4,20.1*,6.2,25.9*,1.9,51.0*,11.2,25.9*,51.9*,64.2*,17.0*,
COC(=O)c1ccc(Cn2ccc3ccc(-c4ccc5ccn(C(=O)c6ccccc6)c5c4)cc32)cc1,nt,nt,nt,13.6,nt,nt,nt,nt,nt,nt,nt,
O=C(CSc1ncnc2c1oc1ccccc12)c1cccs1,-63.6,30.7*,-3.4,73.3*,-3.6,29.2*,24.6*,25.0*,29.5*,52.2*,66.5*,RORg counter=>40
Cc1ccc(-n2c(=S)[nH]c3c(oc4ccccc43)c2=O)cc1C,-26.2,42.7*,4.3,-7.1,12.7,19.9*,35.2*,32.7*,11.1*,17.4*,nt,
CCOc1ncccc1C(=O)Nc1ccc(C(=O)Nc2ccc(OC)cc2)cc1,-21.1,44.0*,2.7,21.5*,-14.1,4.1,34.2*,32.5*,nt,nt,13.6,
C=CCn1c(SCC(=O)NC(=O)NCc2ccco2)nc2sc(C)c(C)c2c1=O,-7.0,21.7*,1.8,50.9*,-2.0,22.6*,-2.2,8.3,28.2*,40.7*,40.6*,
O=C(O)CSc1nc2ccccc2nc1Cc1ccccc1F,-47.9,53.5*,0.8,21.6*,13.6,10.4*,34.3*,36.5*,16.2*,27.4*,12.4,
Cc1cc(C(=O)NC2CCCc3c2cnn3-c2cccc(C)c2C)no1 (stereo not given),12.5,-0.7,3.1,-1.4,10.3,-0.2,nt,nt,nt,nt,nt,
Cc1ccc(S(=O)(=O)N2CCN(C(=O)COC(=O)c3oc4ccccc4c3C)CC2)cc1,4.4,0.0,2.5,1.5,14.2,-0.2,nt,nt,nt,nt,nt,
NC(=O)C1CCN(C(=O)c2ccc3c(c2)S(=O)(=O)c2ccccc2C3=O)CC1,-10.9,3.8,2.1,0.2,-8.5,0.4,nt,nt,nt,nt,nt,
Cc1cccc(NC(=O)CSc2ncnc3c2oc2ccccc23)c1,5.1,60.3*,2.7,601.1*,-4.3,66.4*,66.2*,71.8*,-38.9,47.1*,630.8*,RORg counter=1.04*
O=S(=O)(O)OC[C@H]1O[C@@](COS(=O)(=O)O)(O[C@H]2O[C@H](COS(=O)(=O)O)[C@@H](OS(=O)(=O)O)[C@H](OS(=O)(=O)O)[C@H]2OS(=O)(=O)O)[C@@H](OS(=O)(=O)O)[C@@H]1OS(=O)(=O)O,nt,nt,nt,-3.0,nt,nt,nt,nt,nt,nt,nt,
CCOc1ccccc1NC(=O)CCSc1nc2n[nH]c(C)c2c(=N)n1-c1ccccc1Cl,-30.4,25.5*,0.7,34.7*,5.6,41.1*,31.8*,33.7*,nt,nt,15.6,
CCc1cc2cc(C(=O)Nc3ccc(F)cc3)sc2s1,-5.6,29.6*,2.4,78.1*,-41.3,45.5*,3.9,-12.6,53.2*,60.0*,62.6*,RORg counter=>40
CCc1ccc(NC(=O)c2[nH]c(C)c(C(C)=O)c2C)cc1,-111.6,3.1,4.0,0.9,-7.2,1.7,nt,nt,nt,nt,nt,
CC(=O)Nc1ccc(NC(=O)C(C)OC(=O)/C(C#N)=C/c2ccc(N(C)C)cc2)cc1 (stereo not given),-46.4,34.0*,-48.6,18.1*,57.2,17.2*,29.8*,30.3*,19.7*,36.5*,14.5*,
O=C1c2ccccc2C(=O)N1c1ccccc1,-21.8,nt,6.3,7.7,13.7,-1.2,nt,nt,nt,nt,nt,
Cc1cc2c(c(=O)o1)[C@@]1(C(=O)N(c3ccccc3)c3ccccc31)C1=C(CCCC1=O)O2,nt,nt,nt,0.9,nt,-0.9,nt,nt,nt,nt,nt,
Cc1cc(-n2c(SCC(=O)NCCC3=CCCCC3)nc3n[nH]c(C)c3c2=N)ccc1Cl,19.2,59.4*,7.1,45.2*,-12.5,41.3*,10.2,2.9,46.1*,57.9*,21.0*,
